Laboratory results: ChEMBL document CHEMBL1127609, “Cyclic benzamides as mixed dopamine D2/serotonin 5-HT2 receptor antagonists: potential atypical antipsychotic agents” (J Med Chem, 1994)

What was measured:
Mus musculus [1] = experiment: In vivo the ability to antagonize the apomorphine induced climbing response in mice; type: functional
How it was run: (§1)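 Male CD-1 mice (20–25 g) were acclimated ≥30 min in wire-mesh cages. Drug in 0.5% methyl cellulose or vehicle was given po 60 min before sc apomorphine HCl 5 mg/kg in 0.0001 N HCl, N = 6/dose group. Climbing and stereotypy were scored every 5 min for 30 min, starting at 5 min. The six scores were averaged and % antagonism taken versus controls. ED50 by Litchfield–Wilcoxon.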

[2] = biological target: T1, 5-hydroxytryptamine receptor 1A (Rattus norvegicus, UniProt P19327); experiment: In vitro binding affinity was measured on serotonergic 5-hydroxytryptamine 1A receptor by displacement of [3H]- tetralin
T1 sequence (P19327 whole entry): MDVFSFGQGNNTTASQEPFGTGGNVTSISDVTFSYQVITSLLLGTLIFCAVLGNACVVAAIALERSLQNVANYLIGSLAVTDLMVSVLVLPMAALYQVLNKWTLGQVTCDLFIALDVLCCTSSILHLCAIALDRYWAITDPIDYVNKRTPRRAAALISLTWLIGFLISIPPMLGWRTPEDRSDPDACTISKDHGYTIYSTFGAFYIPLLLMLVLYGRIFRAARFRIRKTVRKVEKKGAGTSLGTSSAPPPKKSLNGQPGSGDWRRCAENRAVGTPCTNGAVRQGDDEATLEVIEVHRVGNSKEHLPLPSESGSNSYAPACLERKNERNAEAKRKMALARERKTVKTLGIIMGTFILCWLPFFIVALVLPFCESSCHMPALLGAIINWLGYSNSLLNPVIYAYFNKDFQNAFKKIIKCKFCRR
How it was run: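 Rat hippocampus membranes from male Sprague-Dawley rats, homogenized in 50 mM Tris pH 7.7, preincubated 10 min at 37 °C. Final incubation buffer was 50 mM Tris, 4 mM CaCl2, 10 μM pargyline, 0.1% ascorbic acid, pH 7.4. [3H]-8-OH-DPAT at 0.3 nM final, 30 min at 25 °C, then filtration. Nonspecific binding was defined with 10 μM serotonin.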

[3] = biological target: Serotonin 2 (5-HT2) receptor (Rattus norvegicus, UniProt P30994+P08909+P14842); experiment: In vitro binding affinity was measured on serotonergic 5-hydroxytryptamine 2 receptor by displacement of [3H]- ketanserin; type: protein assay
Mus musculus [4] = experiment: Tested in vivo for their ability to antagonize the apomorphine induced stereotypy response in mice after peroral administration; type: functional; conditions: po; how it was run: as §1
Mus musculus [5] = experiment: In vivo the ability to antagonize the apomorphine induced climbing response in mice after peroral administration; type: functional; conditions: po; how it was run: as §1
Mus musculus [6] = experiment: Tested in vivo for their ability to induction of catalepsy in mice after peroral administration; type: functional; conditions: po
How it was run: (§2)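 Catalepsy induction was tested in male CD-1 mice (20–25 g). Drug was given in 0.5% methyl cellulose vehicle at 0.5–2.0 mL/100 g. ED50 by Litchfield–Wilcoxon.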

Mus musculus [7] = experiment: Tested in vivo for their ability to induction of catalepsy in mice; type: functional; how it was run: as §2
Mus musculus [8] = experiment: Tested in vivo for their ability to antagonize the apomorphine induced stereotypy response in mice; type: functional; how it was run: as §1

IC50 [2] [nM] | IC50 [3] [nM] | SMILES | ED50 (Mus musculus [1]; Mus musculus, read-out: ED50) [mg/kg] | ED50 (Mus musculus [4]) [mg/kg] | ED50 (Mus musculus [5]) [mg/kg] | ED50 (Mus musculus [6]) [mg/kg] | ED50 (Mus musculus [7]) [mg/kg] | ED50 (Mus musculus [8]) [mg/kg] | ED50 (Mus musculus [1]) [mg/kg]
0.19 | 7.6 | O=C1c2ccccc2C(=O)N1CCCCN1CCN(c2nsc3ccccc23)CC1 | 6.2 | – | – | – | – | – | –
1.7 | 2.9 | O=c1c2ccccc2nnn1CCCCN1CCN(c2nsc3ccccc23)CC1 | – | 57.8 | 19.1 | 252 | – | – | –
0.59 | 2.3 | O=c1c2ccccc2ncn1CCCCN1CCN(c2nsc3ccccc23)CC1 | – | – | 6.2 | – | – | – | –
350 | 150 | O=c1c2ccccc2[nH]n1CCCCN1CCN(c2nsc3ccccc23)CC1 | – | – | > 25 | – | – | – | –
120 | 140 | O=c1c2ccccc2sn1CCCCN1CCN(c2nsc3ccccc23)CC1 | – | – | > 25 | – | – | – | –
4.1 | 4.2 | O=C1c2ccccc2CCCN1CCCCN1CCN(c2nsc3ccccc23)CC1 | > 25 | – | – | – | – | – | –
7 | 5.1 | O=C1c2ccccc2CN1CCCCN1CCN(c2nsc3ccccc23)CC1 | 6.3 | – | – | – | > 360 | 24.7 | –
3.4 | 0.84 | Cc1nn(CCCCN2CCN(c3nsc4ccccc34)CC2)c(=O)c2ccccc12 | – | – | 30.4 | – | – | – | –
1.8 | 4.7 | O=C1Cc2ccccc2C(=O)N1CCCCN1CCN(c2nsc3ccccc23)CC1 | 12.2 | – | – | – | 133 | 40.3 | –
33 | 7.9 | CCOC(=O)n1c2ccccc2c(=O)n1CCCCN1CCN(c2nsc3ccccc23)CC1 | > 25 | – | – | – | – | – | –
2.6 | 76 | O=c1[nH]n(CCCCN2CCN(c3nsc4ccccc34)CC2)c(=O)c2ccccc12 | – | – | > 25 | – | – | – | –
10 | 1.8 | O=c1c2ccccc2cnn1CCCCN1CCN(c2nsc3ccccc23)CC1 | – | 29.8 | 9.5 | 70.4 | – | – | –
0.64 | 1.9 | O=C1c2ccccc2CCN1CCCCN1CCN(c2nsc3ccccc23)CC1 | 16.4 | – | – | – | – | – | –
0.4 | 1.1 | O=C1c2ccccc2S(=O)(=O)N1CCCCN1CCN(c2nsc3ccccc23)CC1 | – | – | 48.7 | – | – | – | –
0.82 | 0.76 | O=C1C2CCCCC2C=NN1CCCCN1CCN(c2nsc3ccccc23)CC1 (stereo in doubt; 52) | – | – | – | – | – | – | 16.2
0.021 | 0.38 | O=C1C2CCCCC2C=NN1CCCCN1CCN(c2nsc3ccccc23)CC1 (stereo in doubt; 53) | 25 | – | – | – | – | – | –
– | – | O=C(CCCN1CCC(O)(c2ccc(Cl)cc2)CC1)c1ccc(F)cc1 [HALOPERIDOL] | – | – | – | – | 3 | 0.9 | –
